Data published in ChEMBL document CHEMBL1122111, “Allergenic alpha-methylene-gamma-butyrolactones. Stereospecific syntheses of (+)- and (-)-gamma-methyl-alpha-methylene-gamma-butyrolactones. A study of the specificity of (+) and (-) enantiomers in inducing allergic contact dermatitis” (1982).
“And” between values parts separate entries of the source, which are not always exact repeats. Identical values can stand only once.

Key:
Type in all cases: functional
[1] = organism: Cavia porcellus; assay: Tested for effect on guinea pigs sensitized with (R)5-Methyl-3- methylene-dihydro-furan-2-one and number of animals showing erythema covering the part of the test area
Method in brief: (§1)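 Female albino Hartley guinea pigs (250–300 g) received three 0.1-mL intradermal nuchal injections on alternate days of a 1:1 FCA/saline emulsion with 5% (+)-enantiomer. After 2 weeks rest, 0.25 mL of 1% or 2% methylene chloride solution was deposited on a 2-cm2 circle and read every 24 h. Erythema/swelling was scored 0–3; av = summed intensities divided by animal number.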

[2] = organism: Cavia porcellus; assay: Tested for effect on guinea pigs sensitized with (+/-)-5-Methyl-3- methylene-dihydro-furan-2-one; Number of sensitive animals out of 8 tested
Method in brief: (§2)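 Female albino Hartley guinea pigs (250–300 g), sensitized by three intradermal nuchal injections of 0.1 mL on alternate days. The emulsion was 1:1 FCA/saline with 10% racemate (5% of each antipode). After 2 weeks rest, 0.25 mL of 1% or 2% methylene chloride solution was applied to a 2-cm2 area. Reactions were scored 0–3 every 24 h; av = summed scores/animals.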

[3] = organism: Cavia porcellus; assay: Tested for effect on guinea pigs sensitized with (S)5-Methyl-3- methylene-dihydro-furan-2-one and number of animals showing no reaction
Method in brief: (§3)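 Sensitization: female albino Hartley guinea pigs (250–300 g) were given three alternate-day 0.1-mL intradermal nuchal injections of 1:1 FCA/saline emulsion containing 5% (−)-enantiomer. Challenge after 2 weeks rest used 0.25 mL of 1% or 2% methylene chloride solution on a 2-cm2 area, read every 24 h. The scale was 0 (none) to 3 (erythema/swelling beyond area); av = summed scores/animals.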

[4] = organism: Cavia porcellus; assay: Tested for effect on guinea pigs sensitized with (S)5-Methyl-3- methylene-dihydro-furan-2-one and av is calculated by adding the test intensity and divided by the number of animals; method in brief: as §3
[5] = organism: Cavia porcellus; assay: Tested for effect on guinea pigs sensitized with (+/-)-5-Methyl-3- methylene-dihydro-furan-2-one and av is calculated by adding the test intensity and divided by the number of animals; method in brief: as §2
[6] = organism: Cavia porcellus; assay: Tested for effect on guinea pigs sensitized with (S)5-Methyl-3- methylene-dihydro-furan-2-one and number of animals showing erythema covering the whole test area; method in brief: as §3
[7] = organism: Cavia porcellus; assay: Tested for effect on guinea pigs sensitized with (R)-5-Methyl-3-methylene-dihydro-furan-2-one; Number of sensitive animals out of 8 tested; method in brief: as §1
[8] = organism: Cavia porcellus; assay: Tested for effect on guinea pigs sensitized with (R)5-Methyl-3- methylene-dihydro-furan-2-one and av is calculated by adding the test intensity and divided by the number of animals; method in brief: as §1
[9] = organism: Cavia porcellus; assay: Tested for effect on guinea pigs sensitized with (+/-)-5-Methyl-3- methylene-dihydro-furan-2-one and number of animals showing no reaction; method in brief: as §2
[10] = organism: Cavia porcellus; assay: Tested for effect on guinea pigs sensitized with (S)5-Methyl-3- methylene-dihydro-furan-2-one; Number of sensitive animals out of 8 tested; method in brief: as §3
[11] = organism: Cavia porcellus; assay: Tested for effect on guinea pigs sensitized with (+/-)-5-Methyl-3- methylene-dihydro-furan-2-one and number of animals showing erythema covering the whole test area; method in brief: as §2
[12] = organism: Cavia porcellus; assay: Tested for effect on guinea pigs sensitized with (R)5-Methyl-3- methylene-dihydro-furan-2-one and number of animals showing erythema covering the whole test area; method in brief: as §1
[13] = organism: Cavia porcellus; assay: Tested for effect on guinea pigs sensitized with (+/-)-5-Methyl-3- methylene-dihydro-furan-2-one and number of animals showing erythema and swelling of the test area; method in brief: as §2
[14] = organism: Cavia porcellus; assay: Tested for effect on guinea pigs sensitized with (S)5-Methyl-3 -methylene-dihydro-furan-2-one and number of animals showing erythema covering the whole test area; method in brief: as §3
[15] = organism: Cavia porcellus; assay: Tested for effect on guinea pigs sensitized with (+/-)-5-Methyl-3- methylene-dihydro-furan-2-one and number of animals showing erythema covering the part of the test area; method in brief: as §2
[16] = organism: Cavia porcellus; assay: Tested for effect on guinea pigs sensitized with (R)5-Methyl-3- methylene-dihydro-furan-2-one; Number of sensitive animals out of 8 tested; method in brief: as §1
[17] = organism: Cavia porcellus; assay: Tested for effect on guinea pigs sensitized with (R)5-Methyl-3 -methylene-dihydro-furan-2-one and number of animals showing erythema covering the whole test area; method in brief: as §1
[18] = organism: Cavia porcellus; assay: Tested for effect on guinea pigs sensitized with (R)5-Methyl-3 -methylene-dihydro-furan-2-one and number of animals showing erythema covering the part of the test area; method in brief: as §1
[19] = organism: Cavia porcellus; assay: Tested for effect on guinea pigs sensitized with (+/-)-5-Methyl-3- methylene-dihydro-furan-2-one; Number of sensitive animals; method in brief: as §2
[20] = organism: Cavia porcellus; assay: Tested for effect on guinea pigs sensitized with (S)5-Methyl-3-methylene-dihydro- furan-2-onenumber of animals showing erythema covering the whole test area; method in brief: as §3
[21] = organism: Cavia porcellus; assay: Tested for effect on guinea pigs sensitized with (R)-5-Methyl-3-methylene -dihydro -furan-2-one, number of animals showing erythema and swelling of the test area; method in brief: as §1
[22] = organism: Cavia porcellus; assay: Tested for effect on guinea pigs sensitized with (S)5-Methyl-3-methylene-dihydro- furan-2-one number of animals showing erythema and swelling of the test area.; method in brief: as §3
[23] = organism: Cavia porcellus; assay: Tested for effect on guinea pigs sensitized with (R)-5-Methyl-3-methylene -dihydro -furan-2-one,number of animals showing no reaction; method in brief: as §1
[24] = organism: Cavia porcellus; assay: Tested for effect on guinea pigs sensitized with (+/-)-5-Methyl-3-methylene-dihydro-furan-2-one, av is calculated by adding the test intensity and divided by the number of animals; method in brief: as §2
[25] = organism: Cavia porcellus; assay: Tested for effect on guinea pigs sensitized with (+/-)-5-Methyl-3-methylene-dihydro-furan-2-one,number of animals showing no reaction; method in brief: as §2
[26] = organism: Cavia porcellus; assay: Tested for effect on guinea pigs sensitized with (R)-5-Methyl-3-methylene -dihydro -furan-2-one, Number of sensitive animals out of 8 tested; method in brief: as §1
[27] = organism: Cavia porcellus; assay: Tested for effect on guinea pigs sensitized with (+/-)-5-Methyl-3-methylene-dihydro-furan-2-one number of animals showing erythema and swelling of the test area; method in brief: as §2
[28] = organism: Cavia porcellus; assay: Tested for effect on guinea pigs sensitized with (+/-)-5-Methyl-3-methylene-dihydro-furan-2-one, Number of sensitive animals out of 8 tested; method in brief: as §2
[29] = organism: Cavia porcellus; assay: Tested for effect on guinea pigs sensitized with (S)5-Methyl-3-methylene-dihydro- furan-2-one,av is calculated by adding the test intensity and divided by the number of animals; method in brief: as §3
[30] = organism: Cavia porcellus; assay: Tested for effect on guinea pigs sensitized with (+/-)-5-Methyl-3-methylene-dihydro-furan-2-one,number of animals showing erythema covering the part of the test area; method in brief: as §2
[31] = organism: Cavia porcellus; assay: Tested for effect on guinea pigs sensitized with (R)-5-Methyl-3-methylene -dihydro -furan-2-one,number of animals showing erythema covering the part of the test area; method in brief: as §1
[32] = organism: Cavia porcellus; assay: Tested for effect on guinea pigs sensitized with (S)5-Methyl-3-methylene-dihydro- furan-2-one number of animals showing no reaction; method in brief: as §3
[33] = organism: Cavia porcellus; assay: Tested for effect on guinea pigs sensitized with (R)-5-Methyl-3-methylene -dihydro -furan-2-one,number of animals showing erythema covering the whole test area; method in brief: as §1
[34] = organism: Cavia porcellus; assay: Tested for effect on guinea pigs sensitized with (S)5-Methyl-3-methylene-dihydro- furan-2-one; Number of sensitive animals out of 8 tested; method in brief: as §3
[35] = organism: Cavia porcellus; assay: Tested for effect on guinea pigs sensitized with (S)5-Methyl-3-methylene-dihydro- furan-2-one number of animals showing erythema covering the part of the test area; method in brief: as §3
[36] = organism: Cavia porcellus; assay: Tested for effect on guinea pigs sensitized with (R)-5-Methyl-3-methylene -dihydro -furan-2-one,av is calculated by adding the test intensity and divided by the number of animals; method in brief: as §1
[37] = organism: Cavia porcellus; assay: Tested for effect on guinea pigs sensitized with (+/-)-5-Methyl-3-methylene-dihydro-furan-2-one,number of animals showing erythema covering the whole test area; method in brief: as §2

**Q.** Which Skin tests intensity [1] does the source give for C=C1CC(C)OC1=O (configuration not stated) here?
**A.** 1

**Q.** What about the “No. of sensitive animals” value [2] of the same compound?
**A.** 8

**Q.** And the Skin tests intensity [3]?
**A.** 0

**Q.** And the av [4]?
**A.** 1.9 and 0.9

**Q.** And the av [5]?
**A.** 1.8 and 1.5

**Q.** What about the Skin tests intensity [6] of the same compound?
**A.** 7

**Q.** What about the “No. of sensitive animals” value [7] of the same compound?
**A.** 8

**Q.** And the av [8]?
**A.** 1.8 and 0.7

**Q.** And the Skin tests intensity [9]?
**A.** 0

**Q.** What about the “No. of sensitive animals” value [10] of the same compound?
**A.** 8

**Q.** What about the Skin tests intensity [11] of the same compound?
**A.** 2 and 4

**Q.** What about the Skin tests intensity [12] of the same compound?
**A.** 5

**Q.** What about the Skin tests intensity [13] of the same compound?
**A.** 6 and 4

**Q.** And the Skin tests intensity [14]?
**A.** 1

**Q.** What about the Skin tests intensity [15] of the same compound?
**A.** 0

**Q.** What about the “No. of sensitive animals” value [16] of the same compound?
**A.** 6

**Q.** What about the Skin tests intensity [17] of the same compound?
**A.** 2

**Q.** What about the Skin tests intensity [18] of the same compound?
**A.** 0

**Q.** What about the “No. of sensitive animals” value [19] of the same compound?
**A.** 8

**Q.** What does the source list for C=C1C[C@@H](C)OC1=O?
**A.** Skin tests intensity [20]: 5; Skin tests intensity [21]: 3; Skin tests intensity [22]: 0; Skin tests intensity [23]: 0; av [24]: 1.7; Skin tests intensity [25]: 0; No. of sensitive animals [26]: 8; Skin tests intensity [27]: 6; No. of sensitive animals [28]: 8; av [29]: 0.8; Skin tests intensity [30]: 1; Skin tests intensity [31]: 1; Skin tests intensity [32]: 0; Skin tests intensity [33]: 4; No. of sensitive animals [34]: 8; Skin tests intensity [35]: 3; av [36]: 1.3; Skin tests intensity [37]: 1
